Experimental data as given in ChEMBL document CHEMBL4732025, “Assessment of the rules related to gaining activity against Gram-negative bacteria” (RSC Med Chem, 2021).

What was measured:
Escherichia coli [1] = experiment: Antimicrobial activity against Escherichia coli harboring delta tolC mutant assessed as growth inhibition at 100 uM relative to control; type: functional
How it was run: (§1)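 E. coli K12 wild-type and its ΔtolC and ΔacrB efflux mutants were used. Percentage growth inhibition was taken at 100 μM, or at 25 or 50 μM where compound solubility limited the top concentration, when no MIC could be determined.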

Escherichia coli [2] = experiment: Antimicrobial activity against Escherichia coli BL21 (DE3) assessed as growth inhibition at 100 uM relative to control; type: functional
How it was run: (§2)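 Broth growth assay with E. coli BL21(DE3)omp8 (porin-[…]), E. coli D22 or S. aureus Newman. Percent growth inhibition was measured at 100 μM, or at a lower concentration where compound solubility limited it, whenever no MIC could be determined.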

Escherichia coli [3] = experiment: Antimicrobial activity against Escherichia coli harboring deltaACRB mutant assessed as growth inhibition at 100 uM relative to control; type: functional; how it was run: as §1
Escherichia coli [4] = experiment: Antimicrobial activity against Escherichia coli K-12 mutant assessed as growth inhibition at 100 uM relative to control; type: functional; how it was run: as §1
Escherichia coli [5] = experiment: Antimicrobial activity against Escherichia coli D22 assessed as growth inhibition at 100 uM relative to control; type: functional; how it was run: as §2
Staphylococcus aureus [6] = experiment: Antimicrobial activity against Staphylococcus aureus subsp. aureus str. Newman assessed as growth inhibition at 100 uM relative to control; type: functional; how it was run: as §2
Escherichia coli [7] = experiment: Antimicrobial activity against Escherichia coli harboring delta tolC mutant assessed as growth inhibition at 50 uM relative to control; type: functional; how it was run: as §1
HepG2 [8] = experiment: Cytotoxicity against human HepG2 cells at 100 uM after 72 hrs by MTT assay; type: functional
Plasmodium falciparum = experiment: Antiplasmodial activity against Plasmodium falciparum NF54 infected in human erythrocyte assessed as reduction in [3H]hypoxanthine incorporation incubated for 24 hrs by beta liquid scintillation counter analysis; type: functional
How it was run: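 Compounds (DMSO stocks) were titrated in duplicate over a 64-fold range at 1.25% haematocrit and 0.3% parasitaemia for 48 h. [3H]hypoxanthine (0.25 μCi/well) was then added for 24 h and incorporation counted by scintillation. Results are % of untreated control, with IC50 by linear interpolation.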

Staphylococcus aureus [9] = experiment: Antimicrobial activity against Staphylococcus aureus subsp. aureus str. Newman assessed as growth inhibition at 50 uM relative to control; type: functional; how it was run: as §2
Escherichia coli [10] = experiment: Antimicrobial activity against Escherichia coli D22 assessed as growth inhibition at 50 uM relative to control; type: functional; how it was run: as §2
[11] = Inhibition of PK/LDH (unknown origin)
How it was run: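 Counter-screen of the auxiliary enzymes: 1 mM ADP, 2 mM PEP, 1 mM NADH, PK and LDH (0.05 U/mL each), 10 mM MgCl2, 200 mM KCl, 10 mM DTT in 100 mM Tris-HCl pH 7.6. Compound added from DMSO. NADH decrease monitored photometrically at room temperature for 30 min.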

HepG2 [12] = experiment: Cytotoxicity against human HepG2 cells at 50 uM after 72 hrs by MTT assay; type: functional
Escherichia coli [13] = experiment: Antimicrobial activity against Escherichia coli BL21 (DE3) assessed as growth inhibition at 50 uM relative to control; type: functional; how it was run: as §2
[14] = molecular target: T1, 4-diphosphocytidyl-2-C-methyl-D-erythritol kinase (Escherichia coli (strain K12), UniProt P62615); experiment: Inhibition of IspE expressed in Escherichia coli incubated for 30 mins by microplate reader assay
T1 sequence (P62615 whole entry): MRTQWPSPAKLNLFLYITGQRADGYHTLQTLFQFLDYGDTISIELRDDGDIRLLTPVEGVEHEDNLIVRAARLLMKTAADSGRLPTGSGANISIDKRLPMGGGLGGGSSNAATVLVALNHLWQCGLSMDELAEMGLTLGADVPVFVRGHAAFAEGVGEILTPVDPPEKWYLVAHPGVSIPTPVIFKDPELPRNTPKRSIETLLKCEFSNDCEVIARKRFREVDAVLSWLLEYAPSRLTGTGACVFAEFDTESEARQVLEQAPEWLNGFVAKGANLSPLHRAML

Escherichia coli [15] = experiment: Antimicrobial activity against Escherichia coli harboring deltaACRB mutant assessed as growth inhibition at 50 uM relative to control; type: functional; how it was run: as §1
[16] = Inhibition of IspE in Plasmodium falciparum incubated for 30 mins by microplate reader assay
How it was run: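 P. falciparum IspE with C-terminal His6, expressed in E. coli XL1 and purified by Ni2+ chelating chromatography and then G-25 gel filtration. Coupled PK/LDH assay with 1.0 mM CDP-ME in 100 mM Tris-HCl pH 7.6 plus MgCl2, KCl, DTT, NADH, PEP, ATP, PK and LDH. Compound added from DMSO. Read photometrically at room temperature for 30 min.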

[17] = Octanol/water partition co-efficient, log P of compound; type: physicochemical
How it was run: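 Log P(o/w) calculated in silico, not measured.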

Escherichia coli [18] = experiment: Antimicrobial activity against Escherichia coli K-12 mutant assessed as growth inhibition at 100 uM in presence of polymyxin B nonapeptide relative to control; type: functional
Escherichia coli [19] = experiment: Antimicrobial activity against Escherichia coli harboring deltaACRB mutant assessed as growth inhibition at 25 uM relative to control; type: functional; how it was run: as §1
Staphylococcus aureus [20] = experiment: Antimicrobial activity against Staphylococcus aureus subsp. aureus str. Newman assessed as growth inhibition at 25 uM relative to control; type: functional; how it was run: as §2
Escherichia coli [21] = experiment: Antimicrobial activity against Escherichia coli BL21 (DE3) assessed as growth inhibition at 25 uM relative to control; type: functional; how it was run: as §2
Escherichia coli [22] = experiment: Antimicrobial activity against Escherichia coli D22 assessed as growth inhibition at 25 uM relative to control; type: functional; how it was run: as §2
Escherichia coli [23] = experiment: Antimicrobial activity against Escherichia coli harboring delta tolC mutant assessed as growth inhibition at 25 uM relative to control; type: functional; how it was run: as §1
HepG2 [24] = experiment: Cytotoxicity against human HepG2 cells at 25 uM after 72 hrs by MTT assay; type: functional

CC(C)[C@H](N[C@H](N)C(=O)Nc1csc(-c2ccccc2)n1)C(=O)O
inhibition at 100 µM (Escherichia coli [1]): 17%
inhibition at 100 µM (Escherichia coli [2]): 16%
inhibition at 100 µM (Escherichia coli [3]): 2%
inhibition at 100 µM (Escherichia coli [4]): 13%
inhibition at 100 µM (Escherichia coli [5]): 14%
inhibition at 100 µM (Staphylococcus aureus [6]): 5%

Cc1cc(-c2csc(NC(=O)[C@@H](NC(=O)OC(C)(C)C)N[C@@H](CC(C)C)C(=O)O)n2)c(C)n1C
inhibition at 50 µM (Escherichia coli [7]): 8%

Cc1cc(-c2csc(NC(=O)[C@@H](NC(=O)OC(C)(C)C)N[C@@H](Cc3ccc(O)cc3)C(=O)O)n2)c(C)n1C
inhibition at 50 µM (Escherichia coli [7]): 13%

N[C@@H](NCC(=O)O)C(=O)Nc1csc(-c2ccccc2)n1
inhibition at 100 µM (Escherichia coli [1]): 10%
inhibition at 100 µM (HepG2 [8]): 17%
inhibition at 100 µM (Escherichia coli [2]): 19%
inhibition at 100 µM (Escherichia coli [3]): 6%
inhibition at 100 µM (Escherichia coli [4]): 22%
inhibition at 100 µM (Escherichia coli [5]): 15%
inhibition at 100 µM (Staphylococcus aureus [6]): 5%

CCCn1c(C)cc(-c2csc(NC(=O)c3cccs3)n2)c1C
IC50 (Plasmodium falciparum): 6 µM
inhibition at 50 µM (Staphylococcus aureus [9]): 7%
inhibition at 50 µM (Escherichia coli [10]): 4%
IC50 [11]: 56 µM
inhibition at 50 µM (HepG2 [12]): -3%
inhibition at 50 µM (Escherichia coli [13]): 19%
inhibition at 50 µM (Escherichia coli [7]): 33%
IC50 [14]: 68 µM
inhibition at 50 µM (Escherichia coli [15]): 7%
IC50 [16]: 35 µM

Cc1cc(-c2csc(NC(=O)[C@@H](N)NCC(=O)O)n2)c(C)n1C
inhibition at 50 µM (HepG2 [12]): 19%
inhibition at 100 µM (Escherichia coli [1]): 57%
logP [17]: 0.9
inhibition at 100 µM (Escherichia coli [2]): 18%
inhibition at 100 µM (Escherichia coli [3]): 8%
inhibition at 100 µM (Escherichia coli [4]): 13%
inhibition at 100 µM (Escherichia coli [5]): 3%
inhibition at 100 µM (Staphylococcus aureus [6]): 6%

CC(C)C[C@H](N[C@H](N)C(=O)Nc1csc(-c2ccccc2)n1)C(=O)O
inhibition at 100 µM (Escherichia coli [1]): 32%
inhibition at 100 µM (Escherichia coli [2]): 30%
inhibition at 100 µM (Escherichia coli [3]): 11%
inhibition at 100 µM (Escherichia coli [4]): 18%
inhibition at 100 µM (Escherichia coli [5]): 18%
inhibition at 100 µM (Staphylococcus aureus [6]): 11%

Cc1cc(-c2csc(NC(=O)[C@H](NCC(=O)O)NC(=O)OC(C)(C)C)n2)c(C)n1C
inhibition at 100 µM (Escherichia coli [1]): 46%

Cc1cc(-c2csc(NC(=O)[C@@H](N)N[C@@H](Cc3ccc(O)cc3)C(=O)O)n2)c(C)n1C
inhibition at 100 µM (Escherichia coli [1]): 38%

Nc1nc(=O)n(C2CCCS2)cc1C#CCNS(=O)(=O)C1CC1 (stereo unspecified)
inhibition at 100 µM (Escherichia coli [18]): 6%
IC50 [11]: > 500 µM
IC50 [14]: 1 µM
IC50 [16]: > 500 µM

CC(C)[C@H](N[C@H](NC(=O)OC(C)(C)C)C(=O)Nc1csc(-c2ccccc2)n1)C(=O)O
inhibition at 100 µM (Escherichia coli [1]): 21%

CC(C)(C)OC(=O)N[C@@H](NCC(=O)O)C(=O)Nc1csc(-c2ccccc2)n1
inhibition at 100 µM (Escherichia coli [1]): 34%

Cc1cc(-c2csc(NC(=O)[C@@H](N)N[C@@H](CC(C)C)C(=O)O)n2)c(C)n1C
inhibition at 100 µM (Escherichia coli [1]): 58%
inhibition at 100 µM (Staphylococcus aureus [6]): 52%

CCCn1c(C)cc(-c2csc(NC(=O)c3ccco3)n2)c1C
inhibition at 25 µM (Escherichia coli [19]): 5%
inhibition at 25 µM (Staphylococcus aureus [20]): 6%
IC50 (Plasmodium falciparum): 5 µM
IC50 [11]: 65 µM
inhibition at 25 µM (Escherichia coli [21]): 3%
inhibition at 25 µM (Escherichia coli [22]): 9%
inhibition at 25 µM (Escherichia coli [23]): 30%
IC50 [14]: 91 µM
inhibition at 25 µM (HepG2 [24]): 19%
IC50 [16]: 57 µM

CC(C)C[C@H](N[C@H](NC(=O)OC(C)(C)C)C(=O)Nc1csc(-c2ccccc2)n1)C(=O)O
inhibition at 100 µM (Escherichia coli [1]): 3%

Cc1cc(-c2csc(NC(=O)[C@@H](NC(=O)OC(C)(C)C)N[C@H](C(=O)O)C(C)C)n2)c(C)n1C
inhibition at 50 µM (Escherichia coli [7]): 14%

Cc1cc(-c2csc(NC(=O)[C@@H](N)N[C@H](C(=O)O)C(C)C)n2)c(C)n1C
inhibition at 100 µM (Escherichia coli [1]): 42%

CCn1c(C)cc(-c2csc(NC(=O)[C@@H](N)NCC(=O)O)n2)c1C
inhibition at 50 µM (Staphylococcus aureus [9]): 14%
inhibition at 100 µM (Escherichia coli [1]): 55%
logP [17]: 1.4
inhibition at 100 µM (HepG2 [8]): 23%
inhibition at 100 µM (Escherichia coli [2]): 16%
inhibition at 100 µM (Escherichia coli [3]): 65%
inhibition at 100 µM (Escherichia coli [4]): 13%
inhibition at 100 µM (Escherichia coli [5]): 20%

CCn1c(C)cc(-c2csc(NC(=O)[C@H](NCC(=O)O)NC(=O)OC(C)(C)C)n2)c1C
inhibition at 50 µM (Escherichia coli [7]): 41%
